Source: ChEMBL document CHEMBL1641377, “Discovery of novel, potent, selective, and orally active human glucagon receptor antagonists containing a pyrazole core” (Bioorg Med Chem Lett, 2011)
Active and inactive are the calls of the source. No cut-off for these calls is given here.

What was measured:
[1] = tested on: Rhesus monkey; assay: Antidiabetic activity in rhesus monkey assessed as inhibition of glucagon-induced blood glucose excursion at 1 to 10 mg/kg, po administered 4 hrs before glucagon challenge measured after 4 hrs; assay type: functional, organism-based; settings: Macaca mulatta
Outline: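 Overnight-fasted rhesus monkeys dosed with vehicle or compound 4 h before challenge; glucagon 15 µg/kg im at time zero, plasma glucose monitored every 10 min and expressed as change from time zero per group.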

[2] = Antagonist activity at rhesus monkey GCGR assessed as inhibition of glucagon-induced cAMP accumulation; assay type: functional, Macaca mulatta
[3] = tested on: Mus musculus; assay: In vivo occupancy of human GCGR transfected in mouse at 10 mg/kg after 8 hrs; assay type: functional
Outline: (§1)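 In vivo receptor occupancy measured in hGCGR transgenic mice after oral dosing, at 1 h post-dose (30 and 10 mpk) and in a separate experiment at 1, 3 and 8 h after 10 mpk.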

[4] = tested on: Canis familiaris; assay: Dose normalized AUC in dog at 2 mg/kg, po; assay type: ADME, organism-based, Canis lupus familiaris; design: dose 2 mg/kg, route oral; settings: in vivo
[5] = biological target: Cytochrome P450 2C9 (Homo sapiens, UniProt P11712); assay: Inhibition of CYP2C9; assay type: ADME
[6] = Half life in dog at 0.5 mg/kg, iv and 2 mg/kg, po; assay type: ADME, organism-based, Canis lupus familiaris; settings: in vivo
[7] = biological target: Uncharacterized protein (Canis lupus familiaris, UniProt A0A8I3N355); assay: Antagonist activity at dog GCGR assessed as inhibition of glucagon-induced cAMP accumulation; assay type: functional
[8] = tested on: Mus musculus; assay: In vivo occupancy of human GCGR transfected in mouse at 10 mg/kg after 1 hr; assay type: functional; outline: as §1
[9] = biological target: Glucagon receptor (Rattus norvegicus, UniProt P30082); assay: Antagonist activity at rat GCGR assessed as inhibition of glucagon-induced cAMP accumulation; assay type: functional
[10] = Bioavailability in rhesus monkey at 0.5 mg/kg, iv and 2 mg/kg, po; assay type: ADME, organism-based, Macaca mulatta; settings: in vivo
[11] = Drug level in blood of transgenic mouse expressing human GCGR at 10 mg/kg, po after 120 mins; assay type: ADME, organism-based; design: dose 10 mg/kg, route oral; settings: read-out: Drug uptake
Outline: (§2)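 Blood drug concentration sampled in hGCGR transgenic mice during the oral glucagon-challenge pharmacodynamic assay at 45 and 120 min post dose, 10 and 30 mpk groups, n = 3 per group.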

[12] = Bioavailability in mouse at 1 mg/kg, iv and 2 mg/kg, po; assay type: ADME, organism-based; settings: in vivo
[13] = Volume of distribution at steady state in rhesus monkey at 0.5 mg/kg, iv and 2 mg/kg, po; assay type: ADME, organism-based, Macaca mulatta; settings: in vivo, read-out: Vdss
[14] = Drug level in blood of transgenic mouse expressing human GCGR at 30 mg/kg, po after 45 mins; assay type: ADME, organism-based; design: dose 30 mg/kg, route oral; settings: read-out: Drug uptake; outline: as §2
[15] = Plasma clearance in dog at 0.5 mg/kg, iv and 2 mg/kg, po; assay type: ADME, organism-based, Canis lupus familiaris
[16] = species: Oryctolagus cuniculus; assay: Binding affinity to DLZ-sensitive rabbit calcium channel up to 10 uM
[17] = tested on: Mus musculus; assay: In vivo occupancy of human GCGR transfected in mouse at 30 mg/kg, po after 1 hr; assay type: functional; outline: as §1
[18] = Drug level in blood of transgenic mouse expressing human GCGR at 30 mg/kg, po after 120 mins; assay type: ADME, organism-based; design: dose 30 mg/kg, route oral; settings: read-out: Drug uptake; outline: as §2
[19] = biological target: Cytochrome P450 2D6 (Homo sapiens, UniProt P10635); assay: Inhibition of CYP2D6; assay type: ADME
[20] = biological target: T1, Gastric inhibitory polypeptide receptor (Homo sapiens, UniProt P48546); assay: Antagonist activity at human GIPR expressed in CHO cells assessed as inhibition of glucagon-induced cAMP accumulation; assay type: functional, cell-based
T1 sequence (P48546 whole entry): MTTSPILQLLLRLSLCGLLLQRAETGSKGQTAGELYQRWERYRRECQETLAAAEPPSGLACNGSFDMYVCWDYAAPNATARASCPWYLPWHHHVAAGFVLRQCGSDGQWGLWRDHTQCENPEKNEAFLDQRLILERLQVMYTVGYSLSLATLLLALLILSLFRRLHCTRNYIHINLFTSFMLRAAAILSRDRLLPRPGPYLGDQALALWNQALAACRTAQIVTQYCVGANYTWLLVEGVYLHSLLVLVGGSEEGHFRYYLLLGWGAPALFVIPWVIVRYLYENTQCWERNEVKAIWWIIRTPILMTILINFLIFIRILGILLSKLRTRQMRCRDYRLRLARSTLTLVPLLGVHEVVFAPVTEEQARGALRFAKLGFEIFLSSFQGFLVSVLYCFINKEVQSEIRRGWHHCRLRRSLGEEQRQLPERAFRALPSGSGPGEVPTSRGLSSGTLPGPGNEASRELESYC

[21] = tested on: Rattus norvegicus; assay: Dose normalized AUC in rat at 2 mg/kg, po; assay type: ADME, organism-based; design: dose 2 mg/kg, route oral; settings: in vivo
[22] = tested on: Mus musculus; assay: Antidiabetic activity in transgenic mouse expressing human GCGR assessed as inhibition of glucagon-induced blood glucose excursion at 30 mg/kg, po administered 3 hrs before glucagon challenge measured after 48 mins; assay type: functional, organism-based; design: dose 30 mg/kg
Outline: (§3)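 hGCGR transgenic mice (only functional receptor is human GCGR), 9 per group, given compound orally, then glucagon 15 µg/kg IP 60 min later (one arm dosed 30 mpk three hours before challenge); blood glucose monitored at 12, 24, 36 and 48 min after glucagon.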

[23] = Bioavailability in rat at 1 mg/kg, iv and 2 mg/kg, po; assay type: ADME, organism-based; settings: in vivo
[24] = Cmax in mouse at 2 mg/kg, po; assay type: ADME, organism-based; design: dose 2 mg/kg, route oral; settings: in vivo
[25] = biological target: Glucagon receptor (Mus musculus, UniProt Q61606); assay: Antagonist activity at mouse GCGR assessed as inhibition of glucagon-induced cAMP accumulation; assay type: functional
[26] = Bioavailability in dog at 0.5 mg/kg, iv and 2 mg/kg, po; assay type: ADME, organism-based, Canis lupus familiaris; settings: in vivo
[27] = tested on: Mus musculus; assay: Antidiabetic activity in transgenic mouse expressing human GCGR assessed as inhibition of glucagon-induced blood glucose excursion at 30 mg/kg, po administered 60 mins before glucagon challenge measured after 48 mins; assay type: functional, organism-based; design: dose 30 mg/kg; outline: as §3
[28] = Cmax in rat at 2 mg/kg, po; assay type: ADME, organism-based; design: dose 2 mg/kg, route oral; settings: in vivo
[29] = Plasma concentration in rhesus monkey at 0.3 mg/kg, po after 4 hrs; assay type: ADME, organism-based, Macaca mulatta; design: dose 0.3 mg/kg, route oral
Outline: (§4)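 Overnight-fasted rhesus monkeys received the oral dose 4 h before the glucagon challenge (15 µg/kg im, time zero). Plasma drug level was sampled at the time of the challenge (t = 0, n = 4). Plasma glucose was then followed every 10 min and expressed as the change from time zero.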

[30] = Plasma concentration in rhesus monkey at 1 mg/kg, po after 4 hrs; assay type: ADME, organism-based, Macaca mulatta; design: dose 1 mg/kg, route oral; outline: as §4
[31] = biological target: Glucagon receptor (Homo sapiens, UniProt P47871); assay: Displacement of [125I]glucagon from human GCGR expressed in CHO cells; assay type: cell-based
Outline: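 Binding inhibition of 125I-glucagon to human GCGR expressed in CHO cell membranes; IC50 reported, n given where replicated.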

Cytochrome P450 2D6, sequence (P10635 whole entry): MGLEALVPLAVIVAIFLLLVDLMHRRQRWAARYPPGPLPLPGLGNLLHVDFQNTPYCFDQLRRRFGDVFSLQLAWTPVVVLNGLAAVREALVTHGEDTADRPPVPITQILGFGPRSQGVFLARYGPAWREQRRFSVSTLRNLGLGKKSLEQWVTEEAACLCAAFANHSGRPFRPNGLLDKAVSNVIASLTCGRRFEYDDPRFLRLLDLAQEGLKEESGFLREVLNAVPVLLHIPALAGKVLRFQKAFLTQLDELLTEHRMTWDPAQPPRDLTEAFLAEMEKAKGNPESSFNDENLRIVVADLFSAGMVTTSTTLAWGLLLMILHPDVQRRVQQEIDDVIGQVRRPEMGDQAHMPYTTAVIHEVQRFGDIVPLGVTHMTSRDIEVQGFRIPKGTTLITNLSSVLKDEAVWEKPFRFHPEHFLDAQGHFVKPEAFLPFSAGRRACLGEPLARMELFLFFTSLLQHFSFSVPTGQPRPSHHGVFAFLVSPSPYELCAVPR
Uncharacterized protein, sequence (A0A8I3N355 whole entry): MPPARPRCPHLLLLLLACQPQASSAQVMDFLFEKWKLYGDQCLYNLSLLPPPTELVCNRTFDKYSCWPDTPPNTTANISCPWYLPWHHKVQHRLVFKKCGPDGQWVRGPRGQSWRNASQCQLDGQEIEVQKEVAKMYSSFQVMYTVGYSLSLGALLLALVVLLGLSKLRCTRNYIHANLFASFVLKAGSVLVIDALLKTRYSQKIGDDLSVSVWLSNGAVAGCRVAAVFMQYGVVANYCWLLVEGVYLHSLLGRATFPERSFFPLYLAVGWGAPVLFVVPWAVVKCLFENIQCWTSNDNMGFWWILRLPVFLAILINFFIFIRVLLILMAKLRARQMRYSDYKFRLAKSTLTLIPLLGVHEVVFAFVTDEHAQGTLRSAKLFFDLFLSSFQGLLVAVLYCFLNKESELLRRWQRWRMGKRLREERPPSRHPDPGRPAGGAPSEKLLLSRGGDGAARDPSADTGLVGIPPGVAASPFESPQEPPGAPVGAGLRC
Glucagon receptor (Rattus norvegicus, UniProt P30082), sequence (P30082 whole entry): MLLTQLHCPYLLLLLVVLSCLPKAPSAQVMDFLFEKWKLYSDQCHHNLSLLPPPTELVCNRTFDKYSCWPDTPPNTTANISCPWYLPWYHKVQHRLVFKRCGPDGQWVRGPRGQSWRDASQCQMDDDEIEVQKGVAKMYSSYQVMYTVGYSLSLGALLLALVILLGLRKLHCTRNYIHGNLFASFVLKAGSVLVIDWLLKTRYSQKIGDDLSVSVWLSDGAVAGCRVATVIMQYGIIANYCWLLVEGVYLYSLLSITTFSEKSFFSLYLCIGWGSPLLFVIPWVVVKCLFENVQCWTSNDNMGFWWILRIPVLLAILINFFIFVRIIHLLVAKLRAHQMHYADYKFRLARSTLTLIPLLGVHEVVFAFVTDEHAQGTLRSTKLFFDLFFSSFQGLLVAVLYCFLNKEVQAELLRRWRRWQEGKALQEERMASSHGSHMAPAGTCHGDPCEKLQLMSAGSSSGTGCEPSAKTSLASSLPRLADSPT
Glucagon receptor (Mus musculus, UniProt Q61606), sequence (Q61606 whole entry): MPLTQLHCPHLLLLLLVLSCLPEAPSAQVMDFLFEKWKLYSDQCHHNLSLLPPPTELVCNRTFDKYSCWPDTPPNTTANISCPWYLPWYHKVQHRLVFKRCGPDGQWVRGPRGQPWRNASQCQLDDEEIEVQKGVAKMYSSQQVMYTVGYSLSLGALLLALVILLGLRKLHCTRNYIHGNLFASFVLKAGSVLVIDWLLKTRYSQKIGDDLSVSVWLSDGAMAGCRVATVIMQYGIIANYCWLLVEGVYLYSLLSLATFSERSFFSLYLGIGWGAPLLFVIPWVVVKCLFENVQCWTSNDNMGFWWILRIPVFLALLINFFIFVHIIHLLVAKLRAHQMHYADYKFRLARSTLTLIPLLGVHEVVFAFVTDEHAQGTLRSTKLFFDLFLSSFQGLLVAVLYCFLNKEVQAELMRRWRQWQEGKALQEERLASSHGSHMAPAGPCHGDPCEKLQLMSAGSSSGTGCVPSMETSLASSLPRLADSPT
Glucagon receptor (Homo sapiens, UniProt P47871), sequence (P47871 whole entry): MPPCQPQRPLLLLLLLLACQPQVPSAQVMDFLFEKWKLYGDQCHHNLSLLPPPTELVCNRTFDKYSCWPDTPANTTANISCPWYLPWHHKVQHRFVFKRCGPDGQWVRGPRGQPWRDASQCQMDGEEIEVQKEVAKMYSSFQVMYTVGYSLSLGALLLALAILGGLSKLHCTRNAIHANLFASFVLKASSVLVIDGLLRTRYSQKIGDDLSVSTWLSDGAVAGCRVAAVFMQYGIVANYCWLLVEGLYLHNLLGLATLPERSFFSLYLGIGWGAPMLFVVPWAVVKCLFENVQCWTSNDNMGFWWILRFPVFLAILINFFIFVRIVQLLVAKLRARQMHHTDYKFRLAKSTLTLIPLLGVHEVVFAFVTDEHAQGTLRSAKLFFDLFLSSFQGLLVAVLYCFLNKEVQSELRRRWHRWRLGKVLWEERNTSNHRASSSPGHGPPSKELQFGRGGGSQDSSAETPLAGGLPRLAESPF
Cytochrome P450 2C9, sequence (P11712 whole entry): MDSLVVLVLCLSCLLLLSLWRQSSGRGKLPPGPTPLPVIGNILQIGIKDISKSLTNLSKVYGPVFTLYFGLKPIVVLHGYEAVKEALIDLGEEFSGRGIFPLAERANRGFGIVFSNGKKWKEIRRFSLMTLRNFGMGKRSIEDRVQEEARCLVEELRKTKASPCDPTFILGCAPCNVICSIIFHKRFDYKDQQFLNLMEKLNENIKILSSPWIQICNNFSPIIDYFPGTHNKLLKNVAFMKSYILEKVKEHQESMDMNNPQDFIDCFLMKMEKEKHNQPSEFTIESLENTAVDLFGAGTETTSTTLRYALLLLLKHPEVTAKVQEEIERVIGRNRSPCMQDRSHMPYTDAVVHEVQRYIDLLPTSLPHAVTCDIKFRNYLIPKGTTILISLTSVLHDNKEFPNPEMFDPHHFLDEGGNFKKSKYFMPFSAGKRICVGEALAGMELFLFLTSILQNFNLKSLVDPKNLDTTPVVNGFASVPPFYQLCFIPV

IC50 [2]: 140 nM
AUC [4]: 27 µM·kg·h/mg
IC50 [5]: 5800 nM
half-life [6]: 3.6 h
IC50 [7]: 400 nM
IC50 [9]: 2600 nM
bioavailability [10]: 68%
concentration at 2 h [11]: 3350 nM
bioavailability [12]: 15%
Vd [13]: 0.55 L/kg
concentration at 0.75 h [14]: 10300 nM
clearance [15]: 0.49 mL/min/kg
Activity [16]: inactive
concentration at 2 h [18]: 14200 nM
IC50 [19]: > 100000 nM
IC50 [20]: 7500 nM
AUC [21]: 11 µM·kg·h/mg
bioavailability [23]: 57%
Cmax [24]: 230 nM
IC50 [25]: 2000 nM
bioavailability [26]: 46%
Cmax [28]: 1600 nM
concentration at 4 h [29]: 130 nM
concentration at 4 h [30]: 600 nM
IC50 [31]: 84 nM
SMILES: O=C(O)CCNC(=O)c1ccc(Cn2nc(-c3cc(Cl)cc(Cl)c3)cc2-c2ccc(OC(F)(F)F)cc2)cc1
inhibition [1]: Active
Activity [3]: 51%
Activity [8]: 64%
Activity [17]: 87%
inhibition [22]: Active
inhibition [27]: Active
